Data set [1] addresses T1, Amyloid-beta precursor protein (Homo sapiens, UniProt P05067). The data set is described as follows: Inhibition of amyloid beta (1 to 42) (unknown origin) aggregation at 100 uM incubated for 48 hrs by ThioflavinT staining based fluorescence assay relative to control. In outline: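 Compound in DMSO (1 μl of a 1 mM solution) mixed with 9 μl of 25 μM Aβ1–42 in Tris pH 7.4. Incubated 48 h at 37 °C without agitation, then 200 μl of 5 μM ThT added. Fluorescence read at ex 446/em 500 nm; % inhibition vs DMSO control, solvent blank subtracted.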

Data set [2] deals with T1, Amyloid-beta precursor protein. The data set is described as follows: Inhibition of amyloid beta (1 to 42) (unknown origin) aggregation incubated for 48 hrs by ThioflavinT staining based fluorescence assay.
The test system of data set [3] is BV-2. The data set is described as follows: Cytotoxicity against mouse BV-2 cells assessed as reduction in cell viability at 10 uM measured after 24 hrs by MTT assay. The following applies: bv-2, 24 h. The data set is classed as toxicity, cell-based. The essentials:
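BV-2 microglia grown in DMEM with 10% FBS, HEPES and Glutamax at 37 °C, 5% CO2, seeded overnight at 1 × 10^4 cells/well. Compound alone at 0–200 μM (range extended lower where needed) for 24 h. MTT 2 h at 37 °C, formazan dissolved in DMSO, A570 read. Used to pick non-toxic concentrations.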
(Formazan colour is commonly taken as a measure of viable cells.)

For data set [4], the system named is BV-2. Nature of the data set: Neuroprotective activity in amyloid beta (1 to 42)-induced cytotoxicity in mouse BV-2 cells assessed as cell viability at 10 uM measured after 24 hrs by MTT assay (reference value: 54.96 +/- 1.12%). The data set is classed as functional. The settings on record: read-out: Activity.
Data set [5] is described as follows: Induction of ROS generation in mouse BV-2 cells at 10 uM measured after 24 hrs by DCFH-DA staining based fluorescence assay. The following applies: bv-2, 24 h. In kind it is toxicity, cell-based. The essentials: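 BV-2 cells seeded overnight at 1 × 10^4/well, compound alone (no Aβ). Cells loaded with 20 μM (final) DCFH-DA for 30 min at 37 °C, washed, then given conditioned medium for 24 h. Fluorescence read at ex […] nm. Expressed as % of control; n = 3 in triplicate, one-way ANOVA with LSD.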

Data set [6] has as its system BV-2. Nature of the data set: Neuroprotective activity in amyloid beta (1 to 42)-induced oxidative stress in mouse BV-2 cells assessed as intracellular ROS level at 10 uM measured after 24 hrs by DCFH-DA staining based fluorescence assay (reference value: 150.91 +/- 0.49%). In kind it is functional.
In data set [7] the test system is BV-2. Nature of the data set: Neuroprotective activity in amyloid beta (1 to 42)-induced inflammation in mouse BV-2 cells assessed as TNFalpha mRNA expression at 10 uM measured after 24 hrs by SYBR green staining based qRT-PCR analysis (reference value: 1.73 +/- 0.22%). In kind it is functional. For orientation: In qPCR the cycle at which signal appears reflects the starting amount.

Data set [8] deals with BV-2. Nature of the data set: Neuroprotective activity in amyloid beta (1 to 42)-induced inflammation in mouse BV-2 cells assessed as IL-1beta mRNA expression at 10 uM measured after 24 hrs by SYBR green staining based qRT-PCR analysis (reference value: 1.53 +/- 0.13%). The data set is classed as functional.
The subject of data set [9] is BV-2. Nature of the data set: Neuroprotective activity in amyloid beta (1 to 42)-induced inflammation in mouse BV-2 cells assessed as change in IL-6 mRNA expression at 10 uM measured after 24 hrs by SYBR green staining based qRT-PCR analysis. The data set is classed as functional, cell-based.
Data set [10] addresses T1, Amyloid-beta precursor protein. Nature of the data set: Inhibition of amyloid beta (1 to 42) aggregation in mouse BV-2 cells exposed to amyloid-beta (1 to 42) (unknown origin) at 10 uM measured after 24 to 48 hrs by thioflavin T staining based fluorescence assay. The data set is classed as cell-based. The following applies: time 24-48 hrs.
For data set [11], the system named is SH-SY5Y. The data set is described as follows: Neuroprotective activity against human SH-SY5Y cells co-cultured with 10 uM compound pretreated BV-2 cells exposed to amyloid beta (1 to 42) assessed as cell viability measured after 24 hrs by MTT assay (reference value: 80.62 +/- 0.86%). The data set is classed as functional. The following applies: read-out: Activity.

Data set [12] can be described thus: Octanol/water partition coefficient, log P of the compound incubated for 2 hrs under shaking condition by HPLC analysis. The data set is classed as physicochemical. In outline: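 Shake-flask log P: 10 mM stock (DMSO, or octanol for highly lipophilic compounds) partitioned between mutually saturated octanol and water at three phase ratios. Shaken 2 h at 25 ± 1 °C, phases separated, each phase quantified by C18 HPLC-UV. Mobile phase 0.1% formic acid:methanol 40:60; log P averaged over the three ratios.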

Activity calls are given as the source filed them. No cut-off for these calls is given here. Some results are limits rather than exact numbers.

T1 sequence (P05067 whole entry): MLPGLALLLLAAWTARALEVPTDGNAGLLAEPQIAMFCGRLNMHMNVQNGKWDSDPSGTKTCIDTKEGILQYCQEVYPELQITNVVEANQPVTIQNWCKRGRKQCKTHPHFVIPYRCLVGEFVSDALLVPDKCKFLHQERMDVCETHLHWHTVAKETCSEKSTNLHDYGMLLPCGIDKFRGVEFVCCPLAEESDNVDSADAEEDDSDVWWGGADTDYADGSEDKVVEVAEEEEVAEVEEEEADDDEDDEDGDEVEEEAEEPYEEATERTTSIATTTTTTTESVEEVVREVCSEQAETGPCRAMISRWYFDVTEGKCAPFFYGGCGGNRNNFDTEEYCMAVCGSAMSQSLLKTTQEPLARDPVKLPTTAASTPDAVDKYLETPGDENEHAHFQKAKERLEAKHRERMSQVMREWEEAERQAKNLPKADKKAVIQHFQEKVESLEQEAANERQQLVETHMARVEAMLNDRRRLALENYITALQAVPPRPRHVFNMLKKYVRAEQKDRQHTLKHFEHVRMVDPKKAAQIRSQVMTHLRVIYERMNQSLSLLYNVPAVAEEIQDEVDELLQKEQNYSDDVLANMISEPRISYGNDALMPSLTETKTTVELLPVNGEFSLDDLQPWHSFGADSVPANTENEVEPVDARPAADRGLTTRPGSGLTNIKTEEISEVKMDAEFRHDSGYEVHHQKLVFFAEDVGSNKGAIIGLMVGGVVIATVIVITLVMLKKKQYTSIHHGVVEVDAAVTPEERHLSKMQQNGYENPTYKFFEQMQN

A word on the inhibition: it is how much of the control response was suppressed. Broadly, the IC50 is the midpoint of a concentration-inhibition curve. A high value points to a need for much substance. What is called logP is a log measure of how a compound divides between an organic and an aqueous phase. High values mean a more lipophilic compound, low ones a more hydrophilic compound. The molecule `COc1cc(/C=C/C(=O)OCc2cn(-c3ccc(Oc4ccccc4)cc3)nn2)ccc1O` displayed an inhibition in data set [1] of over 50%. In addition, the IC50 in [2] was determined as 14.1 µM. The Activity entry in data set [3] is recorded as “Non-Toxic”; in data set [5] it was “Non-Toxic”; in data set [6], 105.68%; in data set [7], 1.19%; in data set [8], 8.29%. In addition, the viability at 10 µM in data set [4] amounted to 62.9%; in data set [11] it was 87.2%. The outcome in [9] was inactive. In addition, the inhibition result in data set [10] is “Active”. In data set [12], this molecule returned a logP at 2 h of 4.92.

These data come from ChEMBL document CHEMBL5584325, “Discovery of novel coumarin triazolyl and phenoxyphenyl triazolyl derivatives targeting amyloid beta aggregation-mediated oxidative stress and neuroinflammation for enhanced neuroprotection” (RSC Med Chem, 2024).
